Laboratory results taken from ChEMBL document CHEMBL4177755, “Combating Drug-Resistant Fungi with Novel Imperfectly Amphipathic Palindromic Peptides” (J Med Chem, 2018).

Assays:
[1] = test system: Candida albicans; assay: Antifungal activity against Candida albicans cgmcc 2.2086 in presence of FeCl3 by broth dilution method; assay type: functional
[2] = Antibacterial activity against Salmonella pullorum ATCC 7913 after 24 hrs; assay type: functional, Salmonella enterica subsp. enterica serovar Pullorum; details: Salmonella enterica, ATCC 7913, 24 h
How it was run: (§1)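 Broth microdilution. Mid-log bacteria in MHB at a final (0.5−1) × 10^5 CFU/mL were mixed with equal volumes of peptide serially diluted in 0.2% BSA. Plates were incubated 24 h at 37 °C and read at A492. MIC is the lowest concentration inhibiting 95% of growth. Each test was repeated at least 3 times.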

[3] = test system: Salmonella typhimurium; assay: Bactericidal activity against Salmonella typhimurium ATCC 14028; assay type: functional, Salmonella enterica subsp. enterica serovar Typhimurium; details: Salmonella enterica, read-out: MBC99.9
How it was run: (§2)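 Wells from the 24 h, 37 °C MHB microdilution plates (bacteria at a final (0.5−1) × 10^5 CFU/mL; peptide diluted in 0.2% BSA) were plated on agar and incubated overnight. MBC is the lowest concentration killing >99.9% of cells. Each test was reproduced at least 3 times.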

[4] = test system: Candida albicans; assay: Fungicidal activity against Candida albicans 14936 after 96 hrs; assay type: functional; details: Candida albicans, 14936, 96 h; read-out: MFC99.9
How it was run: (§3)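 After the 48 h, 28 °C broth microdilution in MOPS-buffered RPMI 1640 (inoculum (0.5−1) × 10^3 CFU/mL), 50 μL from each well was plated on YM agar for a further 48 h at 28 °C. MFC is the lowest concentration killing at least 99.9% of cells. Triplicate, three biological replicates.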

[5] = Bactericidal activity against Salmonella pullorum ATCC 7913; assay type: functional, Salmonella enterica subsp. enterica serovar Pullorum; details: Salmonella enterica, read-out: MBC99.9; how it was run: as §2
[6] = test system: Candida albicans; assay: Antifungal activity against fluconazole-resistant Candida albicans 56452 after 48 hrs by broth microdilution method; assay type: functional; details: Candida albicans, 56452, 48 h
How it was run: (§4)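 Modified CLSI M27-A2 broth microdilution. Yeast at (0.5−1) × 10^3 CFU/mL in MOPS-buffered RPMI 1640 was mixed 1:1 with peptide serially diluted in 0.2% BSA and incubated 48 h at 28 °C. Absorbance was read at 492 nm; MIC is the lowest concentration inhibiting 95% of growth. Triplicate, three biological replicates.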

[7] = test system: Candida albicans; assay: Fungicidal activity against Candida albicans SP3903 after 96 hrs; assay type: functional; details: SP3903, 96 h, read-out: MFC99.9; how it was run: as §3
[8] = test system: Escherichia coli; assay: Antibacterial activity against Escherichia coli ATCC 25922 after 18 hrs in presence of NaCl by broth dilution method; assay type: functional; details: ATCC 25922, 18 h
[9] = test system: Candida albicans; assay: Fungicidal activity against Candida albicans cgmcc 2.2086 after 96 hrs; assay type: functional; details: cgmcc 2.2086, 96 h, read-out: MFC99.9; how it was run: as §3
[10] = test system: Pichia kudriavzevii; assay: Fungicidal activity against Candida krusei cgmcc 2.1857 after 96 hrs; assay type: functional; details: cgmcc 2.1857, 96 h, read-out: MFC99.9
How it was run: (§5)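 Wells from the 48 h, 28 °C RPMI 1640/MOPS microdilution plates were plated on YM agar and incubated a further 48 h at 28 °C. MFC is the lowest concentration killing at least 99.9% of cells. Run in triplicate with three biological replicates.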

[11] = test system: Candida albicans; assay: Antifungal activity against Candida albicans 58288 after 48 hrs by broth microdilution method; assay type: functional; details: Candida albicans, 58288, 48 h; how it was run: as §4
[12] = Cytotoxicity against HEK293T cells assessed as cell viability at 2 to 64 uM after 24 hrs by MTT assay relative to control; assay type: cell-based, HEK-293T; details: human, read-out: Activity
How it was run: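 MTT viability assay. RAW264.7 or HEK293T cells at (1.0−2.0) × 10^5 per well were exposed to a peptide concentration series for 24 h at 37 °C in 5% CO2. MTT was then added at 0.5 mg/mL final for 4 h; formazan was dissolved in DMSO and read at 570 nm. Results average three independent trials.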

[13] = test system: Candida tropicalis; assay: Fungicidal activity against Candida tropicalis cgmcc 2.1975 after 96 hrs; assay type: functional; details: cgmcc 2.1975, 96 h, read-out: MFC99.9; how it was run: as §5
[14] = test system: Staphylococcus aureus; assay: Bactericidal activity against Staphylococcus aureus ATCC 29213; assay type: functional; details: read-out: MBC99.9; how it was run: as §2
[15] = test system: Staphylococcus aureus; assay: Antibacterial activity against methicillin-resistant Staphylococcus aureus ATCC 4330 after 24 hrs; assay type: functional; details: ATCC 4330, 24 h
How it was run: (§6)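 Modified NCCLS broth microdilution. Mid-log bacteria at (0.5−1) × 10^5 CFU/mL in MHB were mixed 1:1 with peptide serially diluted in 0.2% BSA and incubated 24 h at 37 °C. Absorbance was read at 492 nm; MIC is the lowest concentration inhibiting 95% of growth. At least 3 repeats.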

[16] = test system: Candida albicans; assay: Antifungal activity against Candida albicans cgmcc 2.2086 in presence of CaCl2 by broth dilution method; assay type: functional
[17] = test system: Escherichia coli; assay: Antibacterial activity against Escherichia coli 1005 after 24 hrs; assay type: functional; details: Escherichia coli, 1005, 24 h; how it was run: as §1
[18] = test system: Staphylococcus aureus; assay: Antibacterial activity against Staphylococcus aureus ATCC 25923 after 24 hrs; assay type: functional; details: ATCC 25923, 24 h; how it was run: as §6
[19] = test system: Candida albicans; assay: Antifungal activity against Candida albicans SP3902 after 48 hrs by broth microdilution method; assay type: functional; details: SP3902, 48 h; how it was run: as §4
[20] = test system: Candida albicans; assay: Antifungal activity against Candida albicans isolated from alveolar fluid after 48 hrs by broth microdilution method; assay type: functional; how it was run: as §4
[21] = test system: Candida albicans; assay: Fungicidal activity against fluconazole-resistant Candida albicans 56452 after 96 hrs; assay type: functional; details: Candida albicans, 56452, 96 h; read-out: MFC99.9; how it was run: as §3
[22] = test system: Escherichia coli; assay: Antibacterial activity against Escherichia coli ATCC 25922 after 18 hrs in presence of NH4Cl by broth dilution method; assay type: functional; details: ATCC 25922, 18 h
[23] = test system: Salmonella typhimurium; assay: Antibacterial activity against Salmonella typhimurium ATCC 14028 after 24 hrs; assay type: functional, Salmonella enterica subsp. enterica serovar Typhimurium; details: Salmonella enterica, ATCC 14028, 24 h; how it was run: as §1
[24] = test system: Escherichia coli; assay: Antibacterial activity against Escherichia coli ATCC 25922 after 24 hrs; assay type: functional; details: ATCC 25922, 24 h; how it was run: as §1
[25] = test system: Candida albicans; assay: Antifungal activity against Candida albicans SP3903 after 48 hrs by broth microdilution method; assay type: functional; details: SP3903, 48 h; how it was run: as §4
[26] = test system: Candida albicans; assay: Antifungal activity against Candida albicans cgmcc 2.2086 in presence of MgCl2 by broth dilution method; assay type: functional
[27] = test system: Staphylococcus aureus; assay: Bactericidal activity against methicillin-resistant Staphylococcus aureus ATCC 4330; assay type: functional; details: read-out: MBC99.9
How it was run: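 Bacteria at (0.5−1) × 10^5 CFU/mL in MHB were exposed to serially diluted peptide (0.2% BSA) for 24 h at 37 °C, then 50 μL aliquots were plated on agar overnight. MBC is the lowest concentration killing >99.9% of cells. At least 3 repeats.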

[28] = test system: Candida albicans; assay: Antifungal activity against Candida albicans cgmcc 2.2086 in presence of ZnCl2 by broth dilution method; assay type: functional
[29] = test system: Pichia kudriavzevii; assay: Antifungal activity against Candida krusei cgmcc 2.1857 after 48 hrs by broth microdilution method; assay type: functional; details: cgmcc 2.1857, 48 h
How it was run: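 Modified CLSI M27-A2 broth microdilution. Yeast were suspended in MOPS-buffered RPMI 1640 at a final (0.5−1) × 10^3 CFU/mL and mixed 1:1 with peptide serially diluted in 0.2% BSA. Plates were incubated 48 h at 28 °C and read at A492. MIC is the lowest concentration giving 95% inhibition. Run in triplicate with three biological replicates.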

[30] = test system: Candida albicans; assay: Fungicidal activity against Candida albicans isolated from alveolar fluid after 96 hrs; assay type: functional; details: read-out: MFC99.9; how it was run: as §3
[31] = test system: Candida albicans; assay: Antifungal activity against Candida albicans cgmcc 2.2086 in presence of NH4Cl by broth dilution method; assay type: functional

Row | Substance | MIC [1] [µM] | MIC95 [2] [µM] | MBC [3] [µM] | MFC [4] [µM] | MBC [5] [µM] | MIC95 [6] [µM] | MFC [7] [µM] | MIC [8] [µM] | MFC [9] [µM] | MFC [10] [µM] | MIC95 [11] [µM] | viability at 24 h, up to 64 µM [12] [%] | MFC [13] [µM] | MBC [14] [µM] | MIC95 [15] [µM] | MIC [16] [µM] | MIC95 [17] [µM] | MIC95 [18] [µM] | MIC95 [19] [µM] | MIC95 [20] [µM] | also measured
1 | H-IIRRIRRII-NH2 | 64 | 32 | > 64 | > 64 | > 64 | 64 | > 64 | 32 | 64 | 16 | > 64 | 70 to 80 | 8 | > 64 | 64 | 64 | 16 | > 64 | > 64 | 64 | MFC [21]: 64 µM; MIC [22]: 32 µM; MIC95 [23]: 64 µM; MIC95 [24]: 32 µM; MIC95 [25]: > 64 µM; MIC [26]: 64 µM; MBC [27]: > 64 µM; MIC [28]: 64 µM; MIC95 [29]: 16 µM; MFC [30]: > 64 µM; MIC [31]: 64 µM
2 | H-RRIRIIIRIRR-NH2 | 2 | 2 | 4 | 2 | 4 | 1 | 1 | 4 | 2 | 2 | 2 | > 85 | 2 | 8 | 4 | 4 | 4 | 4 | 2 | 2 | MFC [21]: 1 µM; MIC [22]: 4 µM; MIC95 [23]: 4 µM; MIC95 [24]: 4 µM; MIC95 [25]: 1 µM; MIC [26]: 2 µM; MBC [27]: 4 µM; MIC [28]: 2 µM; MIC95 [29]: 2 µM; MFC [30]: 4 µM; MIC [31]: 2 µM
3 | H-RWRWWWRWR-NH2 | 8 | 2 | 4 | 8 | 8 | 4 | 8 | 4 | 16 | 8 | 4 | 70 to 80 | 2 | 16 | 2 | 32 | 2 | 4 | 8 | 8 | MFC [21]: 4 µM; MIC [22]: 4 µM; MIC95 [23]: 4 µM; MIC95 [24]: 4 µM; MIC95 [25]: 8 µM; MIC [26]: 8 µM; MBC [27]: 2 µM; MIC [28]: 8 µM; MIC95 [29]: 4 µM; MFC [30]: 16 µM; MIC [31]: 8 µM
4 | H-FFRRFRRFF-NH2 | 32 | 32 | 8 | 32 | 64 | 16 | 16 | 8 | 32 | 4 | 16 | 70 to 80 | 8 | 32 | 4 | 32 | 8 | 4 | 32 | 16 | MFC [21]: 16 µM; MIC [22]: 8 µM; MIC95 [23]: 4 µM; MIC95 [24]: 8 µM; MIC95 [25]: 16 µM; MIC [26]: 16 µM; MBC [27]: 4 µM; MIC [28]: 32 µM; MIC95 [29]: 4 µM; MFC [30]: 32 µM; MIC [31]: 8 µM
5 | H-RLLRRLRRLLR-NH2 | 8 | 8 | 16 | 8 | 32 | 8 | 4 | 4 | 16 | 8 | 4 | 70 to 80 | 4 | 16 | 8 | 8 | 4 | 8 | 4 | 8 | MFC [21]: 8 µM; MIC [22]: 4 µM; MIC95 [23]: 8 µM; MIC95 [24]: 4 µM; MIC95 [25]: 4 µM; MIC [26]: 32 µM; MBC [27]: 16 µM; MIC [28]: 8 µM; MIC95 [29]: 4 µM; MFC [30]: 16 µM; MIC [31]: 4 µM
6 | H-RRLRLLLRLRR-NH2 | 8 | 2 | 4 | 8 | 8 | 4 | 2 | 4 | 16 | 8 | 8 | 70 to 80 | 4 | 16 | 8 | 64 | 4 | 4 | 4 | 4 | MFC [21]: 8 µM; MIC [22]: 4 µM; MIC95 [23]: 4 µM; MIC95 [24]: 4 µM; MIC95 [25]: 2 µM; MIC [26]: 8 µM; MBC [27]: 16 µM; MIC [28]: 8 µM; MIC95 [29]: 4 µM; MFC [30]: 8 µM; MIC [31]: 8 µM
7 | H-LLRRLRRLL-NH2 | 64 | 32 | 32 | > 64 | 64 | 32 | 16 | 16 | 64 | 8 | 64 | 70 to 80 | 8 | 64 | 8 | 64 | 16 | 16 | > 64 | 64 | MFC [21]: 32 µM; MIC [22]: 16 µM; MIC95 [23]: 16 µM; MIC95 [24]: 16 µM; MIC95 [25]: 16 µM; MIC [26]: 64 µM; MBC [27]: 16 µM; MIC [28]: 64 µM; MIC95 [29]: 8 µM; MFC [30]: > 64 µM; MIC [31]: 32 µM
